Screening results from PubChem BioAssay.
RanGTP-Imp inh: inhibitors of RanGTP-importin-beta interaction, primary screen, biochemical, FRET, CFP-Ran, YFP-importin-beta, homogeneous; AID 2216, 2009; inhibition, % (test concentration not listed); actives 1.1% (n = 300,000); cell-free CFP-Ran/YFP-importin-beta FRET ratio; Ran GTPase (GTP-bound) - importin-beta complex;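 active means more than half of the replicate wells show a fall in the fluorescence ratio signal beyond about 16%, limit read from the data, passing the limit was not always enough; inconclusive means exactly half of the replicate wells pass the set limit; inactive means fewer than half of replicates pass the limit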;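 further: 0% = DMSO wells and 100% = Ran loaded with GDP instead of GTP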
Hck Nef HTS: inhibitors of Nef-activated human Hck kinase, primary screen, biochemical, Z-Lyte FRET, 384-well, Hck-YEEI; Tyrosine-protein kinase HCK (Homo sapiens), P08631; inhibition, % at 20 µM; actives 0.68% (n = 220,000); Recombinant Hck-YEEI plus Nef, Z-Lyte FRET kinase assay; AID 463187, 2010;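 active means Hck-Nef kinase inhibition above about 50%, limit read from the data; inactive means inhibition below that limit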;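 further: 0% = DMSO with Hck plus Nef and 100% = Hck alone without Nef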
Runt-SMMHC FRET: inhibitors of RUNX1 Runt–CBFb-SMMHC binding, primary screen, biochemical, FRET, Cerulean-Runt, Venus-CBFb-SMMHC, uHTS; actives 0.74% (n = 220,000); AID 1434, 2008; inhibition, % at 20 µM; Cerulean-Runt/Venus-CBFb-SMMHC FRET ratio 530/480, 1 h; Runt-related transcription factor 1 (Homo sapiens) + Core-binding factor subunit beta …;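 active means mean inhibition across duplicate retests at 20 µM reaching about 50%, limit read from the data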;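 further: 0% = DMSO wells and 100% = wells with excess untagged CBFb-SMMHC; inhibitors lower the FRET ratio by blocking Runt binding to CBFb-SMMHC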
Target sequence (Q01196 whole entry, looked up): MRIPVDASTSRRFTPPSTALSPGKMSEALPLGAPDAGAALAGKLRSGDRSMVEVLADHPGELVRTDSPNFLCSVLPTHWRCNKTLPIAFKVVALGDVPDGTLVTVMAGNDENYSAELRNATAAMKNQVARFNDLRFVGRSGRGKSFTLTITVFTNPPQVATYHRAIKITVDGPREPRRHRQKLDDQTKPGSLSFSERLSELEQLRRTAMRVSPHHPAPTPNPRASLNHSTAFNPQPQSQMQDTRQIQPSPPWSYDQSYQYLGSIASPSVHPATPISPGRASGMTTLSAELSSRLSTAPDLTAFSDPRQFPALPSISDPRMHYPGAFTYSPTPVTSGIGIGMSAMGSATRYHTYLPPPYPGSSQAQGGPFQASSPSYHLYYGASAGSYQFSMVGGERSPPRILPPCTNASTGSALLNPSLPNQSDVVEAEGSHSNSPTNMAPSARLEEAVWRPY
Target sequence (Q13951 whole entry, looked up): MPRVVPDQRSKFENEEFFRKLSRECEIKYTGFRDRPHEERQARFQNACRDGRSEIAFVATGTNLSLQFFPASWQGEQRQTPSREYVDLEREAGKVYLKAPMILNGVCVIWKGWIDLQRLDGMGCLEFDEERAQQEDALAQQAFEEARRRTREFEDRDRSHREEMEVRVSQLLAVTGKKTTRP
Tb hexokinase: Trypanosoma brucei hexokinase 1 inhibitors, primary screen, biochemical, G6PDH-coupled NADH absorbance, MLSCN library | hexokinase 1 [Trypanosoma brucei] | recombinant TbHK1, G6PDH-coupled NADH A340 | inhibition, % at 10 µM | actives 0.11% (n = 220,000);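 active means inhibition of 50% or more in the single-dose primary screen; inactive means inhibition below 50%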
Runt-CBFb FRET: inhibitors of RUNX1 Runt–CBFb binding, primary screen, biochemical, FRET, Cerulean-Runt, Venus-CBFb, uHTS | Cerulean-Runt/Venus-CBFb FRET ratio 530/480, 1 h | inhibition, % at 20 µM | actives 0.46% (n = 220,000);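 active means inhibition over about 50% at 20 µM in the single-dose screen, limit read from the data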;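 further: 0% = DMSO wells and 100% = excess unlabeled CBFb competitor control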
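Reagent – Venus-CBFb binding partner, 100 nM · Assay system – Cerulean-tagged RUNX1 Runt domain (FRET donor) fusion protein · Input – 100 nM per protein · Incubation – two 1 h room-temperature incubations shielded from light · Measured by – FRET fluorescence · Medium – Tris buffer pH 7.5 with salts and BSA · Benchmarks – unlabeled CBFb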
Hck-Nef confirm: retest of Hck:Nef kinase inhibitor hits, confirmation, biochemical, Z-Lyte FRET, 384-well, p-Tyr peptide counterscreen; calls only at 10 µM; AID 463188, 2010; Recombinant Hck-YEEI:Nef, Z-Lyte FRET kinase assay; shares compounds with Hck Nef HTS; actives 28% (n = 1,300);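 active means average inhibition of at least 50%, with Z-scores no higher than 3 in both the phospho-tyrosine peptide and fluorescence counterscreens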
An asterisk follows results filed as active; i = inactive; ? = inconclusive; / = no result given; + = active, no number. Only some compounds are listed: those with a hit (about 1.9% of all), similar ones and a draw of the others.

SMILES	RanGTP-Imp inh	Hck Nef HTS	Runt-SMMHC FRET	Tb hexokinase	Runt-CBFb FRET	Hck-Nef confirm
CCn1c(CNc2ccc(C)cc2)nnc1SCC(N)=O	-2.1	15.3	-2.0	3.3	0.9	/
C/C=C\C=C\C(=O)N1CC2(CC(c3cccc(NC(=O)CC(c4ccccc4)c4ccccc4)c3)=NO2)C[C@H]1C(N)=O (stereo partly drawn)	-1.2	77.7*	1.6	-10.3	4.3	i
CCOc1ccc(NC(=O)c2ccccc2C(=O)c2ccccc2)cc1OCC	-0.6	/	/	/	/	/
Cc1cnc(C(=O)Nc2ccc(S(=O)(=O)NCC(C)C)cc2)cn1	?	17.6	/	-8.5	/	/
COC(OC)c1ccnc(-c2ccc(OC(=O)c3ccccc3)cc2)n1	?	57.9*	-2.6	2.2	-2.8	i
CCCCCCc1cc2cc(C(=O)Nc3ccccc3)c(=O)oc2cc1O	116.9*	71.8*	58.5*	10.6	113.0*	i
COc1ccccc1CNC(=O)C1CCN(S(=O)(=O)c2ccc(-n3cnnn3)cc2)CC1	-0.8	/	/	/	/	/
CCn1nc(NC(=O)c2ccncc2)c2cc3ccccc3nc21	3.0	5.9	7.0	-4.4	6.5	/
O=C(O)CC1S/C(=N/N=C/c2ccc(-c3ccc(Cl)c([N+](=O)[O-])c3)o2)NC1=O (stereo not drawn)	4.4	119.1*	23.5	-12.1	38.4	i
COc1ccc(OC)c(C(=O)NC(CC(N)=O)c2ccc(NCc3ccccn3)c([N+](=O)[O-])c2)c1 (stereo not drawn)	-2.3	/	/	/	/	/
Nc1cc(-c2ccccc2)n2c(n1)nc1ccccc12	7.6	23.6	-0.7	-15.7	1.1	/
COc1cc(/C=C(/C#N)C(=O)Nc2ccccc2)ccc1OCc1ccc(C(=O)O)cc1	/	137.5*	-10.5	-20.5	-5.1	+
O=C(Cn1c2ccccc2c(=O)c2ccccc21)N/N=C/c1cc([N+](=O)[O-])ccc1N1CCCCCC1	-3.7	81.4*	-91.3	-4.9	-43.9	+
O=C(O)c1ccc(Nc2c3ccccc3nc3ccccc23)cc1	20.0*	/	/	/	/	/
COc1ccc(C2C3=C(CC(C)(C)CC3=O)N(C)C3=C2C(=O)CC(C)(C)C3)cc1	136.8*	50.6*	86.3*	-4.0	20.3	i
c1ccc(Cc2nn3c(-c4ccncc4)nnc3s2)cc1	6.5	1.8	1.8	0.4	14.8	/
CCOC(=O)c1ccc2ncc(C(=O)OCC)c(Nc3ccc(N4CCOCC4)cc3)c2c1	-2.5	72.9*	0.8	-12.8	-4.2	+
CCOc1ccc(C(Nc2cccnc2)c2cc(Cl)c3cccnc3c2O)cc1 (stereo not drawn)	/	51.0*	21.3	3.4	33.2	/
Cc1ccc(S(=O)(=O)N2Cc3ccccc3CC2C(=O)NC(C)(C)C)cc1 (stereo not drawn)	-1.8	/	/	/	/	/
Cc1cc(OCC(=O)NCc2ccccn2)c2c(C)cc(=O)oc2c1	0.0	/	/	/	/	/
CCN(CC)c1ccc(/C=N/n2nnnc2N)c(O)c1	7.4	57.4*	18.6	-19.1	9.4	i
COc1cc(C=C2C(=O)c3ccccc3C2=O)ccc1O	-4.3	74.4*	-4.0	-10.9	-6.0	i
COc1ccc(C=C2C(=O)c3ccccc3C2=O)cc1O	0.5	104.5*	-0.4	-7.9	-0.1	i
CC(C)(C)NS(=O)(=O)c1ccc(OCC(=O)NCCC2=CCCCC2)cc1	3.2	0.3	-1.8	-2.3	-2.6	/
Cc1c(CN2CCCC(CO)(Cc3cccc(Cl)c3)C2)cnn1C (stereo not drawn)	-0.5	10.1	-4.5	5.7	-0.1	/
SMILES	RanGTP-Imp inh	Hck Nef HTS	Runt-SMMHC FRET	Tb hexokinase	Runt-CBFb FRET	Hck-Nef confirm
Cc1nnc(SCc2cc(=O)oc3ccc4ccccc4c23)n1Cc1ccccc1	12.9	-3.1	21.5	-6.1	15.8	/
COc1ccccc1C(=O)NCC(=O)OCC(=O)c1ccc2c(c1)-c1ccccc1C2	-2.2	3.3	-1.9	-8.6	-0.8	/
CCOc1ccc(CN2CCN(Cc3[nH]c4ccccc4c3C)CC2CCO)cc1 (stereo not drawn)	7.0	21.5	/	3.7	/	/
Cc1cccc(N2CCN(C(=O)c3ccc(-n4cncn4)c([N+](=O)[O-])c3)CC2)c1C	5.4	/	/	/	/	/
C/C(=N\NC(=O)c1c(C)nc2ccccn12)c1ccccc1F	-1.0	/	/	/	/	/
CCOC(=O)C1=C(CSc2nc(C)cc(C)c2C#N)OC(N)=C(C#N)C1c1ccccc1 (stereo not drawn)	?	0.7	28.6	-4.6	22.8	/
COc1ccc(C(C)=O)cc1CSc1nc2ccccc2c(=O)n1-c1ccccc1C	-3.2	4.2	1.7	-7.8	-1.6	/
c1ccc(Nc2ccnc(Nc3ccccc3)n2)cc1	0.8	100.5*	0.3	0.1	-0.7	+
COc1ccccc1NC(=O)c1cnc(SCC(=O)NCC2CCCO2)n(C)c1=O (stereo not drawn)	-1.3	/	/	/	/	/
COc1ccc(N2C3=C(C(=O)CC(C)(C)C3)C(c3ccccc3OC)C3=C2CC(C)(C)CC3=O)cc1	148.7*	73.6*	81.0*	-6.1	14.9	i
O=C(Cc1csc(N2CCOCC2)n1)N/N=C/c1ccc(O)c(O)c1O	2.7	65.5*	26.1	7.2	45.8	i
COc1cc(/C=C(\C#N)C(=O)NC2CCCCC2)ccc1OCc1ccc(C(=O)O)cc1	20.9*	52.4*	1.8	-14.9	0.9	i
O=c1cc(-c2cccs2)oc2ccc(Cl)cc12	-2.5	-1.7	-5.4	-13.1	-3.0	/
CC(C)N1CCc2c(sc(NC(=O)c3cc4cc([N+](=O)[O-])ccc4s3)c2C(N)=O)C1	32.9*	9.3	-0.5	-15.2	-2.1	/
COC(=O)N/N=C/c1cc(C)n(-c2ccccc2)c1C	-4.3	-0.5	3.8	14.5	-0.6	/
O=C(CN1CCc2ccccc2C1)Nc1ccc(F)cc1F	-1.6	21.5	0.0	-1.4	-1.0	/
O=C(CSc1nnc(Cc2ccccc2)n1-c1cccc(Cl)c1)NNC(=O)Cc1ccccc1	3.1	4.1	-1.1	21.4	-2.6	/
C/C(=N/NC(=O)c1cccs1)c1c(C)[nH]n(-c2nc3ccccc3s2)c1=O	-6.9	17.6	98.2*	-10.2	44.8	/
CCOc1cc(/C=C2\N=C(SCC)SC2=O)cc([N+](=O)[O-])c1OC(C)=O	5.6	94.7*	-6.5	-5.6	5.9	+
N=C1/C(=C\c2ccc(-c3cccc(C(=O)O)c3)o2)C(=O)N=C2SC=C(c3ccccc3)N12	-16.4	64.2*	-41.5	3.6	-13.6	+
